What all share (type): functional
In assay [1] the test system is Staphylococcus aureus. In words: Antibacterial activity against methicillin-resistant Staphylococcus aureus. In a few lines:
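Agar dilution MIC on Mueller–Hinton agar, run per the NCCLS procedure. Test organisms were clinical isolates collected from Seoul hospitals between 1997 and 1999 and stored at -70 °C until use.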

The test system of assay [2] is Staphylococcus aureus. In words: Antibacterial activity against Staphylococcus aureus. In a few lines: (§1)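 MIC by agar dilution on Mueller–Hinton agar, following the NCCLS procedure.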
Assay [3] deals with Micrococcus luteus. In words: Antibacterial activity against Micrococcus luteus ATCC 9341. In outline: as §1
Another assay concerns Bacillus cereus. Briefly: Antibacterial activity against Bacillus cereus ATCC 27348. In a few lines: as §1
Assay [4] concerns Micrococcus luteus. In words: Antibacterial activity against Micrococcus luteus ATCC 10240. In outline:
as §1

The subject of a further assay is Klebsiella pneumoniae. Briefly: Antibacterial activity against Klebsiella pneumoniae ATCC 10031. In a few lines: as §1
For another assay, the system named is Bacillus subtilis. In words: Antibacterial activity against Bacillus subtilis ATCC 6633. In outline: as §1
The test system of assay [5] is Staphylococcus aureus. Briefly: Antibacterial activity against Staphylococcus aureus ATCC 25923. In outline:
as §1

In assay [6] the test system is Staphylococcus epidermidis. In words: Antibacterial activity against Staphylococcus epidermidis ATCC 12228. In outline: as §1
For assay [7], the system named is Staphylococcus aureus. In words: Antibacterial activity against Staphylococcus aureus ATCC 6538P. In outline:
as §1

Assay [8] relates to Staphylococcus aureus. Briefly: Antibacterial activity against Staphylococcus aureus ATCC 29213. In a few lines:
as §1

The structures appear in SMILES notation. Converted amounts (≈) assume the structure as drawn.

A word on the MIC50: it is the lowest concentration that inhibits either 50% of growth or 50% of the strains tested, depending on the study. For orientation: MIC90 means the lowest concentration that inhibits either 90% of growth or 90% of the strains tested, depending on the study. In the assay with Staphylococcus aureus [1], `CC1=COC2=CC(=O)C(=O)c3cccc1c32` came in with an MIC50 of over 32 µg/mL and an MIC90 of over 32 µg/mL.
In the assay on Staphylococcus aureus [1], `CC1=COC2=C(C)C(=O)C(=O)c3cccc1c32` came in with an MIC50 of 8 µg/mL (≈ 35.4 µM) and an MIC90 of 8 µg/mL (≈ 35.4 µM).
As for `CCCCCCc1ccc2c3c1C(=O)C(=O)C(C)=C3OC=C2C`, in the assay on Staphylococcus aureus [1], the MIC50 worked out at 8 µg/mL (≈ 25.8 µM) and the MIC90 turned out to be 16 µg/mL (≈ 51.5 µM).
As to `CC1=COC2=C(C)C(=O)C(=O)c3c(C(C)C)ccc1c32`, in the assay on Staphylococcus aureus [1], the MIC50 is 4 µg/mL (≈ 14.9 µM) and the MIC90 turned out to be 16 µg/mL (≈ 59.6 µM).
The term MIC denotes the lowest concentration that inhibits growth of the organism. `CCCCc1ccc2c3c1C(=O)C(=O)C(C)=C3OC=C2C`: the minimum inhibitory concentration (MIC) in the assay on Staphylococcus aureus [2] (Smith) is 0.25 µg/mL (≈ 0.885 µM); with Staphylococcus aureus [2] (TMS 33), 0.5 µg/mL (≈ 1.77 µM); in the assay on Staphylococcus aureus [2] (TMS 64), 0.25 µg/mL (≈ 0.885 µM); in the assay on Staphylococcus aureus [2] (TMS 417) it was 0.25 µg/mL (≈ 0.885 µM); in the assay with Micrococcus luteus [3] it was 0.25 µg/mL (≈ 0.885 µM); with Bacillus cereus, 1 µg/mL (≈ 3.54 µM). Further, the minimal inhibitory concentration (MIC) against Micrococcus luteus [4] was 0.25 µg/mL (≈ 0.885 µM); in the assay with Klebsiella pneumoniae, 2 µg/mL (≈ 7.08 µM); against Bacillus subtilis it was 0.5 µg/mL (≈ 1.77 µM); against Staphylococcus aureus [5] it was 0.25 µg/mL (≈ 0.885 µM); in assay [6], 0.25 µg/mL (≈ 0.885 µM); in the assay on Staphylococcus aureus [7] it was 0.25 µg/mL (≈ 0.885 µM). The MIC in the assay with Staphylococcus aureus [8] was determined as 0.25 µg/mL (≈ 0.885 µM). The same compound registered an MIC50 in the assay on Staphylococcus aureus [1] of 0.5 µg/mL (≈ 1.77 µM). For the same compound, the MIC90 against Staphylococcus aureus [1] stood at 0.5 µg/mL (≈ 1.77 µM).
Consider `CCC1=C2OC=C(C)c3ccc(C)c(c32)C(=O)C1=O`, for which, in the assay with Staphylococcus aureus [1], the MIC50 was found to be 16 µg/mL (≈ 62.9 µM) and the MIC90 is over 32 µg/mL.
Taken in the same sequence, the figures for `CC(=O)C1=C2OC=C(C)c3ccc(C)c(c32)C(=O)C1=O` were 16 µg/mL (≈ 59.6 µM) and 32 µg/mL (≈ 119 µM).
Taken in the same sequence, the figures for `CC1=COC2=C(Br)C(=O)C(=O)c3c(C)ccc1c32` were 8 µg/mL (≈ 26.2 µM) and 16 µg/mL (≈ 52.4 µM).
Taken in the same sequence, the figures for `CC1=COC2=C(C)C(=O)C(=O)c3c(CCC(C)C)ccc1c32` were 8 µg/mL (≈ 27 µM) and 16 µg/mL (≈ 54 µM).
For `COc1ccc2c3c1C(=O)C(=O)C(C)=C3OC=C2C`, in the assay with Staphylococcus aureus [1], the MIC50 came out at 8 µg/mL (≈ 31.2 µM) and the MIC90 was determined as 8 µg/mL (≈ 31.2 µM).
In the assay on Staphylococcus aureus [1], `COC(=O)c1ccc2c3c1C(=O)C(=O)C(C)=C3OC=C2C` yielded an MIC50 of 16 µg/mL (≈ 56.3 µM) and an MIC90 of 16 µg/mL (≈ 56.3 µM).
For the compound `CC1=COC2=CC(=O)C(=O)c3c(C)ccc1c32`, in the assay on Staphylococcus aureus [1], the MIC50 came out at 8 µg/mL (≈ 35.4 µM) and the MIC90 was 16 µg/mL (≈ 70.7 µM).
In the assay with Staphylococcus aureus [1], `CCCCCc1ccc2c3c1C(=O)C(=O)C(C)=C3OC=C2C` registered an MIC50 of 4 µg/mL (≈ 13.5 µM) and an MIC90 of 8 µg/mL (≈ 27 µM).
In the assay with Staphylococcus aureus [1], `CCCC1=C2OC=C(C)c3ccc(C)c(c32)C(=O)C1=O` gave an MIC50 of 4 µg/mL (≈ 14.9 µM) and an MIC90 of 8 µg/mL (≈ 29.8 µM).
In the assay on Staphylococcus aureus [1], `CCCc1ccc2c3c1C(=O)C(=O)C(C)=C3OC=C2C` displayed an MIC50 of 1 µg/mL (≈ 3.73 µM) and an MIC90 of 4 µg/mL (≈ 14.9 µM).
In the assay with Staphylococcus aureus [1], `CC1=COC2=C(CBr)C(=O)C(=O)c3c(C)ccc1c32` had an MIC50 of 16 µg/mL (≈ 50.1 µM) and an MIC90 of 16 µg/mL (≈ 50.1 µM).
Take `COC(=O)C1=C2OC=C(C)c3ccc(C)c(c32)C(=O)C1=O`: in the assay with Staphylococcus aureus [1], the MIC50 was 16 µg/mL (≈ 56.3 µM) and the MIC90 was 32 µg/mL (≈ 113 µM).
In the assay on Staphylococcus aureus [1], `CCc1ccc2c3c1C(=O)C(=O)C(C)=C3OC=C2C` registered an MIC50 of 8 µg/mL (≈ 31.5 µM) and an MIC90 of 16 µg/mL (≈ 62.9 µM).
As for `CC1=COC2=C(C)C(=O)C(=O)c3c(C)ccc1c32` [MANSONONE F], the MIC in the assay on Staphylococcus aureus [2] (Smith) turned out to be 4 µg/mL (≈ 16.6 µM); in the assay on Staphylococcus aureus [2] (TMS 33) it was 8 µg/mL (≈ 33.3 µM); with Staphylococcus aureus [2] (TMS 64), 8 µg/mL (≈ 33.3 µM); against Staphylococcus aureus [2] (TMS 417), 4 µg/mL (≈ 16.6 µM); in the assay on Micrococcus luteus [3], 1 µg/mL (≈ 4.16 µM); in the assay on Bacillus cereus, 4 µg/mL (≈ 16.6 µM). For the same compound, the minimal inhibitory concentration (MIC) with Micrococcus luteus [4] turned out to be 1 µg/mL (≈ 4.16 µM); in the assay on Klebsiella pneumoniae, 8 µg/mL (≈ 33.3 µM); in the assay with Bacillus subtilis, 2 µg/mL (≈ 8.32 µM); against Staphylococcus aureus [5], 1 µg/mL (≈ 4.16 µM); in assay [6] it was 0.5 µg/mL (≈ 2.08 µM); in the assay on Staphylococcus aureus [7] it was 4 µg/mL (≈ 16.6 µM). In addition, the lowest concentration to inhibit growth against Staphylococcus aureus [8] (MIC) was 4 µg/mL (≈ 16.6 µM). Moreover, in the assay with Staphylococcus aureus [1], the MIC50 turned out to be 2 µg/mL (≈ 8.32 µM). In the assay with Staphylococcus aureus [1], this compound registered an MIC90 of 4 µg/mL (≈ 16.6 µM).
Regarding `CN[C@H](CC(C)C)C(=O)N[C@H]1C(=O)N[C@@H](CC(N)=O)C(=O)N[C@H]2C(=O)N[C@H]3C(=O)N[C@H](C(=O)N[C@H](C(=O)O)c4cc(O)cc(O)c4-c4cc3ccc4O)[C@H](O)c3ccc(c(Cl)c3)Oc3cc2cc(c3O[C@@H]2O[C@H](CO)[C@@H](O)[C@H](O)[C@H]2O[C@H]2C[C@](C)(N)[C@H](O)[C@H](C)O2)Oc2ccc(cc2Cl)[C@H]1O` [VANCOMYCIN], the minimal inhibitory concentration (MIC) in the assay on Micrococcus luteus [3] was 8 µg/mL (≈ 5.52 µM); in the assay on Bacillus cereus, 4 µg/mL (≈ 2.76 µM); with Micrococcus luteus [4], 4 µg/mL (≈ 2.76 µM); with Klebsiella pneumoniae, over 32 µg/mL; in the assay on Bacillus subtilis, 0.5 µg/mL (≈ 0.345 µM); against Staphylococcus aureus [5] it was 8 µg/mL (≈ 5.52 µM). The compound also registered an MIC in [6] of 8 µg/mL (≈ 5.52 µM). This compound showed an MIC50 against Staphylococcus aureus [1] of 2 µg/mL (≈ 1.38 µM). The compound also yielded an MIC90 with Staphylococcus aureus [1] of 2 µg/mL (≈ 1.38 µM).

The values above are taken from ChEMBL document CHEMBL1148547, “The structure-activity relationships of mansonone F, a potent anti-MRSA sesquiterpenoid quinone: SAR studies on the C6 and C9 analogs” (2006).
